The source of these data is ChEMBL document CHEMBL3792331, “Identification and synthesis of potent and selective pyridyl-isoxazole based agonists of sphingosine-1-phosphate 1 (S1P1)” (Bioorg Med Chem Lett, 2016).

The species entered for one data set is Homo sapiens. Put plainly: Inhibition of sodium channel (unknown origin) at 10 uM under 1 and 4 Hz condition by patch clamp assay. Background: Patch clamp records ionic current or voltage across a cell membrane.
For a further data set, the system named is Salmonella typhimurium. Put plainly: Mutagenicity in Salmonella typhimurium. Format: toxicity, organism-based. Particulars: salmonella enterica subsp. enterica serovar typhimurium.
Data set [1] is described as follows: Oral bioavailability in rat at 5 mg/kg. In kind it is ADME, organism-based. Conditions: in vivo.
In the next data set the test system is Rattus norvegicus. Put plainly: Ratio of Cmax to Cmin in rat at 5 mg/kg, po. Format: ADME, organism-based. Particulars: in vivo.
A short description of data set [2]: Plasma concentration Lewis rat at 1 mg/kg, po after 4 hrs. In kind it is ADME, organism-based. The method, boiled down:
(§1)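 Lewis rats given 1.0 mg/kg orally as solution or suspension in vehicle. Plasma drug concentration measured in blood drawn at 4 h and 24 h; 4 h/24 h ratio taken from these values.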

Data set [3] can be described thus: Half life in cynomolgus monkey at 1 mg/kg, iv. Conditions: in vivo. Format: ADME, organism-based, Macaca fascicularis.
Data set [4] is described as follows: Volume of distribution at steady state in cynomolgus monkey at 1 mg/kg, iv. Conditions: in vivo, read-out: Vdss. Format: ADME, organism-based, Macaca fascicularis. The method, boiled down: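 Multi-species pharmacokinetic study with separate iv and oral dosing arms. Steady-state volume of distribution was taken from the iv arm: 2 mg/kg in mouse and rat, 1 mg/kg in cynomolgus monkey and dog. Oral doses in the same study were 5 mg/kg in mouse and rat and 1 mg/kg in monkey and dog.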

The next data set has as its target T1, Cytochrome P450 1A2 (Homo sapiens, UniProt P05177).
T1 sequence (P05177 whole entry): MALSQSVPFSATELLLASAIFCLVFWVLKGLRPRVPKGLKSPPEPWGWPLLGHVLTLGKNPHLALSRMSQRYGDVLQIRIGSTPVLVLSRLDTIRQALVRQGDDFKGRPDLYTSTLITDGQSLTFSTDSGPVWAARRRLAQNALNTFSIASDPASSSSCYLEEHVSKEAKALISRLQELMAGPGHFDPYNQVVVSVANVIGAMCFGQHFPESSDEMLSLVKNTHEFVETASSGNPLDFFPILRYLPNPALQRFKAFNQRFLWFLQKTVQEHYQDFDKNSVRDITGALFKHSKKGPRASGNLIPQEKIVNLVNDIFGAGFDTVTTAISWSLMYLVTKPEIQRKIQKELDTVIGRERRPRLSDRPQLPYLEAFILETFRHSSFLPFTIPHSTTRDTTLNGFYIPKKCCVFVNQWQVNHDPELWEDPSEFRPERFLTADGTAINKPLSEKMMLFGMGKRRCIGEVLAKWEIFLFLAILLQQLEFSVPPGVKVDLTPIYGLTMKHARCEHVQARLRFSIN
Put plainly: Inhibition of CYP1A2 (unknown origin). In kind it is ADME.

The next data set has as its system Canis familiaris. Put plainly: Clearance in dog at 1 mg/kg, iv relative to hepatic blood flow. In kind it is ADME, organism-based, Canis lupus familiaris, Liver. Particulars: in vivo.
The test system of data set [5] is Liver microsome. Put plainly: Stability in rat liver microsomes assessed as compound remaining. Format: ADME. For orientation: Liver microsomes are a subcellular fraction often used to study metabolism.
The nature of data set [6]: Clearance in cynomolgus monkey at 1 mg/kg, iv. Format: ADME, organism-based, Macaca fascicularis. Particulars: in vivo.
The next data set has as its system CHO. Put plainly: Selectivity index, ratio of EC50 for agonist activity at human S1P5 receptor to EC50 for agonist activity at human S1P1 receptor expressed in CHO cell membranes. Format: cell-based.
In the next data set the target is T2, Cytochrome P450 2C8 (Homo sapiens, UniProt P10632).
T2 sequence (P10632 whole entry): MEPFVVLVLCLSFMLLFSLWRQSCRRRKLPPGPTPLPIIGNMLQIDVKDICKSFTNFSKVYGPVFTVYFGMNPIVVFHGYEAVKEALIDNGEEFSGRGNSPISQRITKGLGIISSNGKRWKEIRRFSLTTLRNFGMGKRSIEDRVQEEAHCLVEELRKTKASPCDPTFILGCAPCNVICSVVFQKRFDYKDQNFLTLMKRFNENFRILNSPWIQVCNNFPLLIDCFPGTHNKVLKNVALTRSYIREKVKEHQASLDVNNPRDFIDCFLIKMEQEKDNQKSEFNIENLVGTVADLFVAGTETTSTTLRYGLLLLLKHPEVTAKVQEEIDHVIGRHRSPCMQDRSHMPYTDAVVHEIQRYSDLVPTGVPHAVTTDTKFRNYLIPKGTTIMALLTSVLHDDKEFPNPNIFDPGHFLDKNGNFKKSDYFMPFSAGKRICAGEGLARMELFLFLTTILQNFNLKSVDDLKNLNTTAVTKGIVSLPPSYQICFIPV
Kind of data set: Inhibition of CYP2C8 (unknown origin). Format: ADME.

Data set [7] has as its target Sphingosine 1-phosphate receptor 1 (Homo sapiens, UniProt P21453). Kind of data set: Agonist activity at human S1P1 receptor expressed in CHO cell membranes assessed as stimulation of [35S]GTPgamma binding incubated for 45 mins by liquid scintillation counting method. The method, boiled down:
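Membranes from S1P1/CHO cells (S1P1) or EDG3-Ga15-bla HEK293T cells (S1P3), final protein […], with 3-fold compound dilutions. Buffer: 20 mM HEPES pH 7.5, 10 mM MgCl2, 150 mM NaCl, 1 mM EGTA, 1 mM DTT, GDP, 0.1% fatty acid free BSA, saponin. [35S]GTP 0.2 nM final. Room temperature, 45 min. Filtered, washed with water, dried 60 °C. EC50 taken at 50% of each compound's Ymax.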

Data set [8] in a line: Clearance in mouse at 2 mg/kg, iv. Format: ADME, organism-based. Particulars: in vivo.
A short description of data set [9]: Half life in rat at 2 mg/kg, iv. In kind it is ADME, organism-based. Particulars: in vivo.
For a further data set, the target named is Cytochrome P450 2D6 (Homo sapiens, UniProt P10635). Kind of data set: Inhibition of CYP2D6 (unknown origin). Format: ADME.
Data set [10] in a line: Half life in dog at 1 mg/kg, iv. Particulars: in vivo. In kind it is ADME, organism-based, Canis lupus familiaris.
The subject of data set [11] is Liver microsome. Put plainly: Stability in human liver microsomes assessed as compound remaining. In kind it is ADME.
For the next data set, the target named is hERG (KCNH2) (Homo sapiens, UniProt Q12809). Put plainly: Inhibition of human ERG at 30 uM by patch clamp assay.
Data set [12] is described as follows: Plasma concentration Lewis rat at 1 mg/kg, po after 24 hrs. In kind it is ADME, organism-based. The method in brief:
as §1

The subject of the next data set is Mus musculus. Kind of data set: Ratio of Cmax to Cmin in mouse at 5 mg/kg, po. In kind it is ADME, organism-based. Conditions: in vivo.

Sequence of Sphingosine 1-phosphate receptor 1 (P21453 whole entry): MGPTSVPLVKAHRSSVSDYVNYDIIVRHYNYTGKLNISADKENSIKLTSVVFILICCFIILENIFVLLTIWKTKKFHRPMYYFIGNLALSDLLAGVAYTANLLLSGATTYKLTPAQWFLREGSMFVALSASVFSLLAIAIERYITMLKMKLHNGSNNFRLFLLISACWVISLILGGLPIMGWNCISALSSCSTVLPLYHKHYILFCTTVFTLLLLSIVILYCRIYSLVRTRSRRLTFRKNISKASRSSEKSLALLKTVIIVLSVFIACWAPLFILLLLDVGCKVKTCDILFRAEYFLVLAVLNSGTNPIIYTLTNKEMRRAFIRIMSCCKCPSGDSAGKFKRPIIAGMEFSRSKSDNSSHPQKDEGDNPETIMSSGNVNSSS
Sequence of Cytochrome P450 2D6 (P10635 whole entry): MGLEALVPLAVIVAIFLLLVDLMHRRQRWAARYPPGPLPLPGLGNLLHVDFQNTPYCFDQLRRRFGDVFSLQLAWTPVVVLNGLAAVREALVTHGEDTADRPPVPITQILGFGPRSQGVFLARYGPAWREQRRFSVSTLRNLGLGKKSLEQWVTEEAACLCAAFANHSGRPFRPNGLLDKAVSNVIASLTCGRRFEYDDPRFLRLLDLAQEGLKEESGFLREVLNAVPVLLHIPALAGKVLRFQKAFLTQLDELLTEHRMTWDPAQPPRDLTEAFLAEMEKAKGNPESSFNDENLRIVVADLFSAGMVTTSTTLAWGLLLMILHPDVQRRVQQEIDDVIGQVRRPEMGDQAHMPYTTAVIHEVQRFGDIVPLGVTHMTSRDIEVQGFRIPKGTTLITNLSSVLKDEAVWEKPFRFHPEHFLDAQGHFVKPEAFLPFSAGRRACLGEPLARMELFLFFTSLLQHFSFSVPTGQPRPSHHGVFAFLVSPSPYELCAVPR
Sequence of hERG (KCNH2) (Q12809 whole entry): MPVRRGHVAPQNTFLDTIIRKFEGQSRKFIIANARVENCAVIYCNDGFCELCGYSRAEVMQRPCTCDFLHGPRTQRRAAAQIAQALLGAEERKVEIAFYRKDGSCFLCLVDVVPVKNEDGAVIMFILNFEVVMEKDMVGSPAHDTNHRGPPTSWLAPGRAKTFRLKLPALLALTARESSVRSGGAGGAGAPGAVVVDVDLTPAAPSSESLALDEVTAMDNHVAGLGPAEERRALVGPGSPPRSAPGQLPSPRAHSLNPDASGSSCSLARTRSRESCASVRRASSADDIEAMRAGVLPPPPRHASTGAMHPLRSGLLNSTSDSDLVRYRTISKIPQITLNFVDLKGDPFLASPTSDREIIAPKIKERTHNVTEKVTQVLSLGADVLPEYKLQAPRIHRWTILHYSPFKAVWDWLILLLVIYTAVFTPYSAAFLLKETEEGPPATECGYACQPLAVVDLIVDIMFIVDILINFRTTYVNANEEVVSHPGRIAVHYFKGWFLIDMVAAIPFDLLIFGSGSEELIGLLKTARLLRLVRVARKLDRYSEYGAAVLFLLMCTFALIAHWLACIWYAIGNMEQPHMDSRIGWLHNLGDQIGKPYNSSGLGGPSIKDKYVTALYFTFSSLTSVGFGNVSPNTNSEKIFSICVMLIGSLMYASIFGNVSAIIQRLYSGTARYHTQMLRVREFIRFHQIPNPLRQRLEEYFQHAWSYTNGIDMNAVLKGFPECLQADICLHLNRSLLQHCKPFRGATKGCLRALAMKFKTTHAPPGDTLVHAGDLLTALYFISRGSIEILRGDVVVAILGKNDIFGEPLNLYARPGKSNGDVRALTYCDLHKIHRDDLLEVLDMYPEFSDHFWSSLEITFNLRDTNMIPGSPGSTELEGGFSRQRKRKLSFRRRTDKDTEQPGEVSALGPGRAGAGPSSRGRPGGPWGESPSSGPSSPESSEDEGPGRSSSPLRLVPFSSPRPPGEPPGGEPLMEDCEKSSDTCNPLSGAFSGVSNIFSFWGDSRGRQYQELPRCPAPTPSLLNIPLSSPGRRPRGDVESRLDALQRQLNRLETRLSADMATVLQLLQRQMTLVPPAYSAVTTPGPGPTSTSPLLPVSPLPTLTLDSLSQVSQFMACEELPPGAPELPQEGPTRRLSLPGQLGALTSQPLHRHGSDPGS

With `O=C(O)C1CN(Cc2ccc(-c3noc(-c4onc(-c5ccccn5)c4C(F)(F)F)n3)cc2)C1`, the inhibition in the data set filed under Homo sapiens is less than 5%. For the same molecule, the Activity entry with Salmonella typhimurium is “Non-toxic”. Further, the bioavailability in data set [1] was determined as 100%. Besides, the Ratio in the data set with Rattus norvegicus was found to be 26; with Mus musculus, 2.8. In data set [2], this molecule displayed a concentration at 4 h of 2510 nM. In addition, the half-life was 1.1 h in [3], 4.8 h in [9] and 6.1 h in data set [10]. Moreover, the Vd in data set [4] amounted to 0.5 L/kg. Further, the concentration for half-maximal inhibition (IC50) on Cytochrome P450 1A2, against Cytochrome P450 2C8 and against Cytochrome P450 2D6 was more than 40 µM each time. Also, the CL in the data set on Canis familiaris is given as 8.4%. Further, the Stability in the data set on Liver microsome [5] was 100%; in the data set on Liver microsome [11], 88%. Moreover, the clearance in [6] amounted to 14 mL/min/kg; in [8] it was 0.3 mL/min/kg. In addition, in the data set with CHO, the Ratio EC50 worked out at 3.2. Further, the EC50 in [7] is 0.00071 µM. The inhibition at 30 µM against hERG (KCNH2) was 34%. In data set [12], this molecule registered a concentration at 24 h of 54 nM.

The inhibition is the share of the control response that was lost under treatment. As a reminder, the bioavailability is the share of a dose that reaches the circulation, judged against a reference dose that is usually intravenous. In general, half-life refers to how long it takes for the measured level to halve. What is called IC50 is the concentration that inhibits the measured activity by half. The term clearance denotes the volume of plasma or blood freed of the substance per unit of time. In general, EC50 refers to the midpoint of the concentration-response curve.
